High-throughput results as filed in PubChem.
NR3A LBD binder = NR3A (human) ligand-binding domain modulation. NR3A LBD differential scanning fluorimetry, Tm shift; 0% = protein alone, 100% = glycine-bound protein. Tm shift relative to glycine control, % at 25 µM. actives 2.5% (n = 340,000). AID 1259313;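 active = melting temperature shift of at least 10% of the positive control shift, at one fixed dose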
MPTP block = blocks calcium-induced mitochondrial swelling; isolated mouse mitochondria, Ca2+ swelling absorbance, 30 min; inhibition, % at 10 µM; actives 1.4% (n = 360,000);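 active = inhibition of 50% or more, scaled per plate between neutral and stimulator controls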
aDG glyco act = increases alpha dystroglycan glycosylation; actives 0.22% (n = 360,000); activation, % at 10 µM; Pro5-aDG cells, alpha-DG glycosylation AlphaScreen (IIH6); 0% Pro5, 100% B10-LARGE cell signal;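 active = activation of at least 8% versus controls, or a plate z-score of at least 8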;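 also: Pro5 are CHO cells carrying HIG-tagged alpha-DG that lacks glycosylation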
procasp7 counter = counter-screen: procaspase-7 (human) activation | P55210 | recombinant procaspase-7, Ac-DEVD-pNA absorbance 405 nm; D23A/D198A/D206A triple mutant, cannot self-cleave; scale: DMSO 0, 5 µM enzyme 100 | activation, % at 8.5 µM | actives 0.093% (n = 330,000);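 active = percent activation above the screen-wide mean plus 3 SD, cut at about 25% in these data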
Target sequence (P55210 whole entry D23A/D198A/D206A): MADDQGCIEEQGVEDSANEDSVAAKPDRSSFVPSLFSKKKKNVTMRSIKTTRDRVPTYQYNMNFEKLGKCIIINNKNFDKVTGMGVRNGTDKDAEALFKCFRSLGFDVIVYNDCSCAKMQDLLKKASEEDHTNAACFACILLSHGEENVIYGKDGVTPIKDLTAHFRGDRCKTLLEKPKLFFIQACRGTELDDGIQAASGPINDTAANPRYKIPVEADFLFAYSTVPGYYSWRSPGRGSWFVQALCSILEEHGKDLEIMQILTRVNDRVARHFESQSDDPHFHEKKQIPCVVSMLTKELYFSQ
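System: Procaspase-7 triple mutant (PC-7 D3A); measure: % activation from two-timepoint absorbance difference, scaled to controls; times: 1 h compound preincubation, 2 h substrate cleavage, 25 °C; also added: Ac-DEVD-pNA substrate, 400 µM as added; measured by: Epi-absorbance of released pNA at 405 nm, two timepoints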
proCasp3 act = activators of human procaspase-3. P42574. recombinant procaspase-3 D3A, Ac-DEVD-pNA absorbance 405 nm. activation, % at 8.5 µM. actives 0.11% (n = 330,000). AID 463141;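 active = activation above the mean of all tested compounds plus 3 SD, cut at about 21% in these data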
Target sequence (P42574 whole entry D9A/D28A/D175A): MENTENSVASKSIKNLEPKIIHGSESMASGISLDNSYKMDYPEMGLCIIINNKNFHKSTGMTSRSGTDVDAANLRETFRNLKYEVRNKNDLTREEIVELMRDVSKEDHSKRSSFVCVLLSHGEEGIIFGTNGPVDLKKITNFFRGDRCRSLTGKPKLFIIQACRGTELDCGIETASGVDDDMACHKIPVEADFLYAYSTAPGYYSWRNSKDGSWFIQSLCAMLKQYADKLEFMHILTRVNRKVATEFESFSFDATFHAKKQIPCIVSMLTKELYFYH
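material = Procaspase-3 D3A mutant | probe or stimulus = Ac-DEVD-pNA | compound = single dose, 8.5 µM nominal compound, 0.8% DMSO | timing = 1 h preincubation, 2 h reaction | measured by = 405 nm absorbance of p-nitroaniline, reads at 0 and 120 min | benchmarks = DMSO-only low control, 5 µM PC-3 D3A high control | repeats = singlicate, each compound tested once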
MPTP counter = mitochondrial membrane potential, counter-screen | shares compounds with MPTP block | isolated mitochondria, Rhodamine 123 fluorescence | inhibition, % at 10 µM | actives 78% (n = 5,000); in the data active = inhibition above about 22%
MPTP swell DR = dose response confirmation of mitochondrial permeability transition pore inhibitors | actives 58% (n = 780) | shares compounds with MPTP block | isolated mitochondria swelling, absorbance | AID 651561 | IC50, µM; in the data active = IC50 below about 20 µM
MPTP cs DR = counter-screen for mitochondrial permeability transition pore inhibitors, dose response. shares compounds with MPTP block. actives 49% (n = 780). isolated mitochondria counterscreen, fluorescence read-out. IC50, µM; in the data active = IC50 below about 80 µM
Numbers stand for hits; n = inactive; x = no result shown. The list is not random: actives were taken first. Their share in the collection is about 3.7%.

SMILES	NR3A LBD binder	MPTP block	aDG glyco act	procasp7 counter	proCasp3 act	MPTP counter	others
COc1ccc(C(=O)CCN2CCN(c3ccccc3F)CC2)cc1	n	n	n	n	n	x
COc1ccc(CN(C)Cc2nc(Cc3cccc(F)c3)no2)c2cccnc12	n	73	n	n	n	83
CC(C)(C)c1ccc(NC(=S)NCc2cccs2)cc1	n	n	n	n	n	x
C[C@@H](NCCCn1ccc(NC(=O)OCc2ccccc2)nc1=O)c1cccc2ccccc12	n	n	n	x	x	x
Cc1ccc(C(C)C)c(OCCNCc2ccccc2)c1	n	56.4	n	n	n	n	MPTP swell DR=4.56;MPTP cs DR=15.1
CCOC(=O)c1ccc(Nc2ncnc3nc[nH]c23)cc1	n	n	n	n	n	x
COc1ccc([C@H]2CN(c3ccc(OC)cc3)C(=O)[C@@H]2CC(=O)Nc2ccc(Br)cc2)cc1	x	n	n	x	x	x
COc1cccc(NC(=S)N2CCC(C(=O)c3ccc(F)cc3)CC2)c1	n	n	n	x	x	x
CCc1cccc(NC(=O)Cc2ccc([N+](=O)[O-])cc2)c1	n	n	n	n	n	x
Cc1ccc2oc(=O)c3cnn(CC(=O)NCCN(C)C)c3c2c1	n	n	n	n	n	x
COCCn1c(C)cc(/C=N/NC(=O)c2cc3ccccc3cc2O)c1C	n	n	n	n	n	x
Cc1ccccc1-c1nn(-c2ccc(F)cc2F)cc1CNCCN(C)C	n	n	n	n	n	x
Cn1nc(C(C)(C)C)c([N+](=O)[O-])c1C(=O)Nc1ccc(Br)cc1	n	80.5	n	n	n	93.2
CN/C=C1\C(=O)C(C)(C)Oc2ccc3ccc(=O)oc3c21	n	n	n	n	n	x
CCCOc1ccc(CSCCNC(=S)Nc2ccccc2)cc1	n	95.3	n	n	n	93.5
O=[N+]([O-])c1ccc(S(=O)(=O)Nc2nc3ccccc3nc2Nc2ccccc2)cc1	n	105.5	n	n	n	85.7
CCOC(=O)C1(C)CCN1C(=O)c1oc2ccccc2c1C (configuration not stated)	x	n	n	x	x	x
CCCCNCCOCCOc1ccccc1-c1ccccc1	n	82.9	n	n	n	n	MPTP swell DR=n;MPTP cs DR=n
COC(=O)NC(NC(=S)Nc1ccc([N+](=O)[O-])cc1)C(Cl)(Cl)Cl (configuration not stated)	n	93.0	n	n	n	79.8
C/C(=N\N=C(/N)SC1CC(=O)N(c2ccccc2)C1=O)c1cccs1 (configuration not stated)	n	n	n	n	n	x
O=C(NCCS(=O)(=O)N1CCN(c2ccccc2F)CC1)c1ccco1	n	n	n	n	n	x
COC(=O)c1c(NC(=O)COC(=O)CC(NC(C)=O)c2ccccc2)sc(C)c1C (configuration not stated)	n	n	n	n	n	x
CC(C)CNC(=S)Nc1ccc(Oc2ccccc2)cc1	n	91.9	n	n	n	98.1
C[C@H](O)C#Cc1cnc2c(c1)C(=O)N([C@H](C)CO)C[C@@H](C)[C@@H](CN(C)Cc1ccc(-c3ccccc3)cc1)O2	x	n	n	x	x	x
Cc1onc(-c2c(Cl)cccc2Cl)c1C(=O)NCc1ccco1	n	72	n	n	n	n	MPTP swell DR=n;MPTP cs DR=n
SMILES	NR3A LBD binder	MPTP block	aDG glyco act	procasp7 counter	proCasp3 act	MPTP counter	others
COC(=O)[C@@]12C[C@@H](CC(=O)NCc3cccc4ccccc34)C(=O)N(Cc3ccco3)C1=CCC(C)(C)C2	x	n	n	x	x	x
CCC(C)c1ccc(NC(=S)NCc2cccs2)cc1 (configuration not stated)	n	97.3	n	n	n	85.2
COc1ccc(CCNC2=C(Cl)C(=O)N(CCc3ccccc3)C2=O)cc1OC	n	n	n	n	n	x
Cc1ccc(NC(=O)c2ccc(Nc3c([N+](=O)[O-])cc([N+](=O)[O-])cc3[N+](=O)[O-])cc2)cc1	n	96.3	n	n	n	74.1
COc1ccc(NC(=O)C2(C)CCN2CCOc2ccc(C)cc2)cc1OC (configuration not stated)	x	n	n	x	x	x
NC(N)=Nc1ccc(C=C2C=Cc3ccccc32)cc1	n	58.2	n	x	x	n	MPTP swell DR=3.68;MPTP cs DR=31.3
O=C(NC(c1ccc(Cl)cc1)c1c(O)ccc2ccccc12)c1ccccc1 (configuration not stated)	n	80	n	n	n	59
c1ccc(CNc2nc(NCc3ccccc3)c3ccccc3n2)cc1	n	70.4	n	n	n	108.6
COc1ccccc1-c1cncc(NC(C)=O)n1	x	n	n	x	x	x
OCCN1CCN(CC/C=C2/c3ccccc3CSc3ccccc32)CC1	n	n	n	n	n	x
O=C(NCc1cccnc1)c1cccs1	n	n	n	n	n	x
COc1cc([N+](=O)[O-])ccc1NC(=O)CCCOc1ccc(C)cc1	n	n	n	n	n	x
Cc1cccc(NC(=S)NC(NC(=O)OCc2ccccc2)C(Cl)(Cl)Cl)c1 (configuration not stated)	27	74	n	n	n	80
Clc1cccc(Nc2ncnc3ccc(Br)cc23)c1	n	90.7	n	n	n	73.5
Cc1nc2ccccc2n1C1CC(=O)N(Cc2ccccc2)C1=O (configuration not stated)	n	64.8	n	n	n	57.7
COC(=O)c1ccc(NC(=S)NCCc2ccc(OC)cc2)cc1	n	n	n	n	n	x
Cc1cccc(CSCCNC(=S)Nc2ccccc2)c1	n	82.2	n	n	n	78.8
CCCCC1CC2=C(C(=O)OC(C)(C)O2)C(c2ccc3ccccc3c2)O1 (configuration not stated)	x	n	n	x	x	x
Cn1nc2sc3ccccc3n2c(=O)c1=O	n	n	n	n	n	x
O=C(Cc1cccs1)Nc1nc(-c2ccc(F)cc2F)cs1	n	73.2	n	n	n	91.2
CCc1ccccc1NC(=O)CN(C)C(=O)COC(=O)c1c(Cl)cccc1Cl	n	n	n	x	x	x
COc1ccccc1C(=O)NCCOc1ccc(C)c(C)c1	n	n	n	x	x	x
CCOc1cc(/C=C(/C#N)c2nc3ccccc3[nH]2)ccc1Oc1ccc([N+](=O)[O-])cn1	n	83	n	n	n	45
COc1ccc(C(CNC(=O)c2oc3cc(C)c(Cl)cc3c2C)N2CCCCC2)cc1 (configuration not stated)	n	71.3	n	n	n	n	MPTP swell DR=n;MPTP cs DR=n
Cc1ccc(NC(=O)c2cc(S(=O)(=O)NCC3CCCO3)ccc2F)cc1 (configuration not stated)	x	n	n	x	x	x
CCCc1c(NC(=O)Nc2ccc(F)cc2)cnn1-c1ccc(Cl)cc1	n	87.6	n	n	n	73.6
Cc1cc(C)cc(Oc2nc(C(F)(F)F)nc3ccccc23)c1	n	80	n	n	n	n	MPTP swell DR=n;MPTP cs DR=78
